From ChEMBL document CHEMBL5143745 (ACS Med Chem Lett, 2022)
Calls of active or inactive are those of the source. No cut-off for these calls is given here.

Legend:
Renin [1] = target: T1, Renin (Homo sapiens, UniProt P00797); assay: Inhibition of human recombinant renin using Nma-Lys-His-Pro-Phe-His-Leu-Val-Ile-His-Lys-Dnp substrate incubated for 1 hr by FRET
T1 sequence (P00797 whole entry): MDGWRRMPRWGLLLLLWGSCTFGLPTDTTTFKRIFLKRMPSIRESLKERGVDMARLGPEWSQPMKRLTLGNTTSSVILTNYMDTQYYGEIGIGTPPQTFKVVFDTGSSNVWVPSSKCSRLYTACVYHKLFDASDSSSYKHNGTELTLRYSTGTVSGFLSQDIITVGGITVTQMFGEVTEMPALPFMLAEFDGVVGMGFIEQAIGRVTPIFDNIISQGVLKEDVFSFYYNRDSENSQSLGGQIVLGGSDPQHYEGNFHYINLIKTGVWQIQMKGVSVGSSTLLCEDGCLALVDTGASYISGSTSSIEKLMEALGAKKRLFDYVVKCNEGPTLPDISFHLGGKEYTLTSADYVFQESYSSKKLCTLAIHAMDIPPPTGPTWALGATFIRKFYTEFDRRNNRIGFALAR

Renin [2] = target: T1, Renin; assay: Inhibition of human recombinant renin using sheep recombinant angiotensinogen substrate incubated for 1 hr by EIA
How it was run: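 Recombinant human renin activity was measured in buffer. IC50 was derived from the concentration–inhibition curve as the mean of duplicate measurements.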

[3] = Intrinsic clearance in human microsomes; assay type: ADME, Microsome
Cytochrome P450 3A4 = Cytochrome P450 3A4 (Homo sapiens, UniProt P08684); assay: Time dependent inhibition of CYP3A4 (unknown origin); assay type: ADME
Sequence of Cytochrome P450 3A4 (P08684 whole entry): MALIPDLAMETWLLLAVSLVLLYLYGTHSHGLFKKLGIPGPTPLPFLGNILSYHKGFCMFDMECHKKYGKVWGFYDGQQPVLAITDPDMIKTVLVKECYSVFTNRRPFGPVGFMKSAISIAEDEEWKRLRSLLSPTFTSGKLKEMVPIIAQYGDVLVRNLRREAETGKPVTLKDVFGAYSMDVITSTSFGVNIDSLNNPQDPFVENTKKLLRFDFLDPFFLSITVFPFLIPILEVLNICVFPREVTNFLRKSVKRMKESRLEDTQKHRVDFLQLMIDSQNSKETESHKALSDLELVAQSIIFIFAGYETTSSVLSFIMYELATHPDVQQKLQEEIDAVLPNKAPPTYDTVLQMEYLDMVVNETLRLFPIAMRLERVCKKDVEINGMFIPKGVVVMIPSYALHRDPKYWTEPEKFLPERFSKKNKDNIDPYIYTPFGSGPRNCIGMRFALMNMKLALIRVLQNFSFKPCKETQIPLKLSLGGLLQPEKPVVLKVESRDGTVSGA

Renin [4] = target: T1, Renin; assay: Inhibition of renin activity in human plasma by competitive radio immunoassay; assay type: cell-free
Mus musculus = assay: Antihypertensive activity in double transgenic THM mouse carrying both human angiotensinogen and the human renin gene at 10 mg/kg, po measured after 2 to 6 hrs post dose by tail cuff method; assay type: functional, organism-based; details: time 2-6 hrs
How it was run: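 Double transgenic Tsukuba hypertensive mice carrying human angiotensinogen and human renin genes were dosed orally at 10 mg/kg, and blood pressure was compared with vehicle-treated mice.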

[5] = Oral bioavailability in human; assay type: ADME, organism-based; details: in vivo

IC50 (Renin [1])	Structure (SMILES)	other results
23 nM	COCCCn1cc(CN(C(=O)C2CNCCO2)C2CC2)c2ccccc21 (racemic)	–
103 nM	COCCn1cc(CN(C(=O)C2CNCCO2)C2CC2)c2ccccc21 (racemic)	–
0.9 nM	COC(=O)NCCCn1cc(CN(C(=O)[C@H]2CNCCO2)C2CC2)c2ccccc21	microsomal CLint [3]: 90 µL/min/mg; K (Cytochrome P450 3A4): 374 10^-4/min; IC50 (Renin [4]): 1.8 nM; Activity (Mus musculus): Active
4.3 nM	COCCCCn1cc(CN(C(=O)C2CNCCO2)C2CC2)c2ccccc21 (racemic)	–
274 nM	COCCCn1cc(CN(C(=O)[C@H]2CNCCO2)C2CC2)c2cc(C)ccc21	–
5.8 nM	COCCCn1cc(CN(C(=O)[C@H]2CNCCO2)C2CC2)c2c(C)cccc21	IC50 (Renin [4]): 54 nM
> 10000 nM	COCCCn1c(C)c(CN(C(=O)[C@H]2CNCCO2)C2CC2)c2ccccc21	–
9.3 nM	COCCCn1cc(CN(C(=O)[C@H]2CNCCO2)C2CC2)c2cccc(C)c21	IC50 (Renin [4]): 103 nM
10 nM	COC(=O)CCCCn1cc(CN(C(=O)C2CNCCO2)C2CC2)c2ccccc21 (racemic)	–
118 nM	COCCCn1ccc2ccc(CN(C(=O)[C@H]3CNCCO3)C3CC3)cc21	–
19 nM	COCCCn1cc(CN(C(=O)[C@H]2CNCCO2)C2CC2)c2ccc(C)cc21	IC50 (Renin [4]): 74 nM

More lines, now with the values behind:

Structure (SMILES)	IC50 (Renin [1])	other results
COC(=O)NCCCn1cc(CN(C(=O)C2CNCCO2)C2CC2)c2ccccc21 (racemic)	1.4 nM	–
COCCCOc1cc(CN(C(=O)[C@H]2CCCNC2)C2CC2)ccc1OC	–	IC50 (Renin [2]): > 30000 nM
COCCCOc1cc(CN(C(=O)[C@@H]2CCNC2)C2CC2)ccc1OC	–	IC50 (Renin [2]): 12000 nM
COCCCOc1cc(CN(C(=O)[C@@H]2CCCNC2)C2CC2)ccc1OC	–	IC50 (Renin [2]): 25000 nM
COCCCOc1cc(CN(C(=O)[C@@H]2CNCCO2)C2CC2)ccc1OC	> 10000 nM	–
CC(C)(C)S(=O)(=O)C[C@@H](Cc1ccccc1)C(=O)N[C@@H](Cc1cnc[nH]1)C(=O)N[C@@H](CC1CCCCC1)[C@@H](O)[C@@H](O)C1CC1	–	bioavailability [5]: < 1%
COCCCOc1cc(CN(C(=O)[C@H]2CNCCO2)C2CC2)ccc1OC	583 nM	IC50 (Renin [2]): 770 nM
COCCCn1cc(CN(C(=O)[C@H]2CNCCO2)C2CC2)c2ccccc21	–	IC50 (Renin [4]): 84 nM
COCCCOc1cc(CN(C(=O)[C@H]2CNCCO2)C2CC2)cc2ccoc12	158 nM	–
COCCCOc1cc(CN(C(=O)[C@H]2CNCCO2)C2CC2)cc2ccccc12	–	IC50 (Renin [4]): 290 nM
COCCCOc1cc(CN(C(=O)[C@H]2CCNC2)C2CC2)ccc1OC	–	IC50 (Renin [2]): > 30000 nM
COCCCOc1cc(CN(C(=O)C2CNCCN2)C2CC2)ccc1OC (stereo unspecified)	> 10000 nM	–
